Data reported in PMC5131535 (ACS chemical neuroscience, 2016).
Several values for one entry are separate records, joined by “and”; a condition that tells them apart may be missing. Equal entries are not always repeated. Entries after “also recorded” stand apart in the source; their conditions may differ. Where two headings read alike, the source gives them in different places. Each block holds one molecule with its values, some of them ahead of it.

How the values were obtained:
[1] = target: T1, Kir7.1-M125R (Homo sapiens, UniProt O60928, M125R); test: Tl+ flux assay in T-REx-HEK293 cells expressing Kir7.1-M125R; format: cell-based
T1 sequence (O60928 1-360 M125R): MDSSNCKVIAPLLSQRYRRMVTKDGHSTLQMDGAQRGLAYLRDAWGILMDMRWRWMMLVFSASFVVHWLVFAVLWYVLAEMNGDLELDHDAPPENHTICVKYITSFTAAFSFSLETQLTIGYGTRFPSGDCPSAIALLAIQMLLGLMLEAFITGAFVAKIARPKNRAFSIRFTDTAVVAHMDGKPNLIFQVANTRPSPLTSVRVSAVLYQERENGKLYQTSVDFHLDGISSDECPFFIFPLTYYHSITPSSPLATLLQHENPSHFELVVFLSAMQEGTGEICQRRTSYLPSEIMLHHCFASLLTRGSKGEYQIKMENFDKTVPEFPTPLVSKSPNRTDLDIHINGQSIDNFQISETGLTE
Summary of the method: (§1)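 Tetracycline-inducible stable T-REx-HEK-293 lines, induced overnight with 1 µg/ml tetracycline in DMEM/10% dialyzed FBS. Cells loaded 1 hr with 1.2 µM Thallos-AM in HBSS/20 mM HEPES pH 7.3 with 0.01% Pluronic F-127. Baseline fluorescence (ex 470, em 540 nm) read at 1 Hz before adding stimulus buffer with 1.8 mM Tl₂SO₄. Traces normalized to first point and vehicle-subtracted; slope taken 5–20 s post-Tl⁺; IC50 by nonlinear regression of CRCs.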

[2] = target: T2, Kir7.1 (Homo sapiens, UniProt O60928, M125R); test: Whole-cell patch clamp electrophysiology, Kir7.1; format: cell-based
T2 sequence (O60928 1-360 M125R): T1 sequence (O60928 1-360 M125R)
Summary of the method: (§2)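 Human Kir7.1 (WT or mutant) was transiently co-transfected with EGFP into HEK-293T cells, which were replated next day on poly-L-lysine coverslips. Whole-cell clamp used bath 5 mM KCl, pH 7.4, and pipette 135 mM KCl, pH 7.3. Cells were held at −75 mV, stepped 500 ms to −120 mV, then ramped to 120 mV, every 5 s. Increasing test-compound doses were superfused, then BaCl₂ block; current read at −120 mV; variable-slope Hill fit, mean of n = 5.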

[3] = target: T1, Kir7.1-M125R; test: Whole-cell voltage clamp, Kir7.1-M125R; format: cell-based
Summary of the method: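 HEK-293T cells transiently co-transfected with WT or mutant human Kir7.1 plus EGFP marker, replated next day on poly-L-lysine coverslips. Bath: 135 NaCl, 5 KCl, pH 7.4; pipette: 135 KCl, 1 EGTA, pH 7.3 (mM). Hold −75 mV, step to −120 mV for 500 ms, ramp to 120 mV. Increasing test compound concentrations superfused, then Ba²⁺ block. Inhibition at −120 mV; Hill-equation IC50, n = 5.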

[4] = target: Kir7.1-WT (Homo sapiens, UniProt O60928); test: Whole-cell patch clamp, Kir7.1-WT; format: cell-based; conditions: read-out: Kir7.1-WT IC50, -120 mV
Chain of Kir7.1-WT (O60928 whole entry): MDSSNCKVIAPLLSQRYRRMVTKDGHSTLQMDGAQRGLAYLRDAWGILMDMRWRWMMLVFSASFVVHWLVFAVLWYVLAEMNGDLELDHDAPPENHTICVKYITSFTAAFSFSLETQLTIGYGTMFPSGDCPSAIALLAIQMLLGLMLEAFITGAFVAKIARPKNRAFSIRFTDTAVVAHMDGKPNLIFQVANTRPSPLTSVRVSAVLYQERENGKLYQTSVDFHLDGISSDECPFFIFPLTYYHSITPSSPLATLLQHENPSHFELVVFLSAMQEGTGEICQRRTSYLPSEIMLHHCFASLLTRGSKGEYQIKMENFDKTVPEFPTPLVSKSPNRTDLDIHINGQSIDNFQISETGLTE
Summary of the method: as §2

[5] = target: Kir7.1 pore mutants (Homo sapiens, UniProt O60928, I160M); format: cell-based; conditions: 3 µM, -120 mV
Chain of Kir7.1 pore mutants (Homo sapiens, UniProt O60928, I160M) (O60928 whole entry I160M): as the sequence (O60928 whole entry) above, with I160M counted along it
Summary of the method: (§3)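 Single pore-lining residues were mutated on a WT or M125R Kir7.1 background and expressed transiently with EGFP in HEK-293T cells. The whole-cell step-ramp protocol from a −75 mV holding potential was used, with test compound at 3 µM. Read-out was % inhibition of current at −120 mV, mean ± SEM, tested against the respective parent channel (P < 0.05).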

[6] = system: Kir7.1 pore mutants; format: cell-based, human; conditions: 3 µM, -120 mV
Summary of the method: as §3

[7] = target: Kir1.1 (Rattus norvegicus, UniProt P35560); test: Tl+ flux selectivity assay, Kir1.1; format: cell-based
Chain of Kir1.1 (Rattus norvegicus, UniProt P35560) (P35560 whole entry): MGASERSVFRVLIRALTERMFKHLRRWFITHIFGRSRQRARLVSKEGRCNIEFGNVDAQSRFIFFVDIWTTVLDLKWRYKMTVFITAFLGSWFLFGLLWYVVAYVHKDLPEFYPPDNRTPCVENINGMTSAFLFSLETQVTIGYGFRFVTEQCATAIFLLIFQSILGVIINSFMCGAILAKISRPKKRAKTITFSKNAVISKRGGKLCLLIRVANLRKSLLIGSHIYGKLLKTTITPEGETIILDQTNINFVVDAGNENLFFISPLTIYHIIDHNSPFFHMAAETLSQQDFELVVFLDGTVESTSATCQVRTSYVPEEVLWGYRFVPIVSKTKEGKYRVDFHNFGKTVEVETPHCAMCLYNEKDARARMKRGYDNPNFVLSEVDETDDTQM
Summary of the method: as §1

[8] = system: Kir1.1; test: Tl+ flux selectivity assay, Kir1.1; format: cell-based; conditions: Thallium flux, Kir7.1 over Kir1.1
Summary of the method: as §1

[9] = target: T3, Kir4.1 (Homo sapiens, UniProt P78508); test: Tl+ flux selectivity assay, Kir4.1; format: cell-based; conditions: for Kir Channel Selectivity (Fold) 4.1: Thallium flux, Kir7.1 over Kir4.1
T3 sequence (P78508 1-379): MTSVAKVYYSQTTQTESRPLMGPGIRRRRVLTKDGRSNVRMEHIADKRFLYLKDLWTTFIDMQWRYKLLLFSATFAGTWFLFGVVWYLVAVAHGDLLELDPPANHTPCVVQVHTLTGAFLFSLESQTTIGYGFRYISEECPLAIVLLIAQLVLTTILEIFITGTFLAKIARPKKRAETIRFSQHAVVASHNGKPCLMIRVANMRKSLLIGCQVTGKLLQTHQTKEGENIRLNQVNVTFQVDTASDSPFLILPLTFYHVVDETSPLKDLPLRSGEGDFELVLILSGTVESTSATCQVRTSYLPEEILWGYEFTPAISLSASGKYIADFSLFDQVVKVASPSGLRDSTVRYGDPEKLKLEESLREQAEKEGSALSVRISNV
Summary of the method: as §1

[10] = target: Kir6.2/SUR1 (Homo sapiens, UniProt Q14654); test: Tl+ flux selectivity assay, Kir6.2/SUR1; format: cell-based; conditions: for Kir Channel Selectivity (Fold) 6.2: Thallium flux, Kir7.1 over Kir6.2/SUR1
Chain of Kir6.2/SUR1 (Q14654 whole entry): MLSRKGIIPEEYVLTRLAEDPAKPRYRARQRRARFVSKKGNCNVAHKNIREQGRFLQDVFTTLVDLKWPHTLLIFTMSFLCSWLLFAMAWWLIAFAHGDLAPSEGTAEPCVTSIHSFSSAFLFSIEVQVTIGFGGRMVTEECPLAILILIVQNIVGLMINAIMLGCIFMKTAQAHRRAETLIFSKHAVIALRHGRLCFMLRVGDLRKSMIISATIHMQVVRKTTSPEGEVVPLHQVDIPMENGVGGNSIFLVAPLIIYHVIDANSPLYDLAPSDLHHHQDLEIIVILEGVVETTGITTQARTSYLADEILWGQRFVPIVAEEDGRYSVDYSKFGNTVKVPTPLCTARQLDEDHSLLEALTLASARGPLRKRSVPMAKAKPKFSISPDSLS
Chain of Kir6.2/SUR1 (Q09428 whole entry partner): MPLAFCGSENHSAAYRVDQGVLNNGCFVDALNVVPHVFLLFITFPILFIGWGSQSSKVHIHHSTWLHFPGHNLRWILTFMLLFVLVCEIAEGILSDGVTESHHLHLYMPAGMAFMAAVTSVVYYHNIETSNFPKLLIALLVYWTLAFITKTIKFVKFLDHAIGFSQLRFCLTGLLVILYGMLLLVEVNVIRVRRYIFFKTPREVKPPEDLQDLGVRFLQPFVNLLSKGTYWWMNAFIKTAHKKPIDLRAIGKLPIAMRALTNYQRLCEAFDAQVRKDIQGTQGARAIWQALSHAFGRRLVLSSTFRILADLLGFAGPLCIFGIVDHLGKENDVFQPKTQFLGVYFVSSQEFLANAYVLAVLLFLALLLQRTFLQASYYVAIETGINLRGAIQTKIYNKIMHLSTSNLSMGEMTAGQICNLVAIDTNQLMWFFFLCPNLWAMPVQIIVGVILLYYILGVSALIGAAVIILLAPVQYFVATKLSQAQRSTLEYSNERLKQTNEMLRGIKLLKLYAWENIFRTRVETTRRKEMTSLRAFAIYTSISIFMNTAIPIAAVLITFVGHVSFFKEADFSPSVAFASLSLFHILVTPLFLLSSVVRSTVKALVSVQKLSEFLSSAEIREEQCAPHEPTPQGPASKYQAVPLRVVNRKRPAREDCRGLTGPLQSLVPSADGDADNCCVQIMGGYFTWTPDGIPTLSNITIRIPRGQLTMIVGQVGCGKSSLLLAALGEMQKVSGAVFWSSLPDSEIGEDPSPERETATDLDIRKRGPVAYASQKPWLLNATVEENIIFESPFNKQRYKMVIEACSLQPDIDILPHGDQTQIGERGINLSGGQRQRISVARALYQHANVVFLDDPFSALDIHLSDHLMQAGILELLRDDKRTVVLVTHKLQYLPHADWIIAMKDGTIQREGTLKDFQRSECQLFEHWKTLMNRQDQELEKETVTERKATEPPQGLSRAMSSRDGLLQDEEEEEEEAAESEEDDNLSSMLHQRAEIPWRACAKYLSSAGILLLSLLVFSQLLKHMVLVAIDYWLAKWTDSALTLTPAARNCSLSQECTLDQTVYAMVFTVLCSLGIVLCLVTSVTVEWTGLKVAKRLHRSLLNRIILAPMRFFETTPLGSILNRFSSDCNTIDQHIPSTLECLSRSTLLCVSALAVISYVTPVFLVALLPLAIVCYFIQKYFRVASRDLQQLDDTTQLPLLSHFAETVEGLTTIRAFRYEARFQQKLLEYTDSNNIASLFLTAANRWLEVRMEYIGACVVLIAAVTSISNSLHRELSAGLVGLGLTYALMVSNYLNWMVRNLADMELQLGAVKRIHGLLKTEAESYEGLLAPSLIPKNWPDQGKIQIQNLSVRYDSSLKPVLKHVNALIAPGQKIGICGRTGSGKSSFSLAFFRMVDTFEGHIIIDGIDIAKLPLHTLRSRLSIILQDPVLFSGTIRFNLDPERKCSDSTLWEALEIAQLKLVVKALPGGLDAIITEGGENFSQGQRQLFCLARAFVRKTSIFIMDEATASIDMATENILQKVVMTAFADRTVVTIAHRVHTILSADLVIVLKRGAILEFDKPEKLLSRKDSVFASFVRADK
Summary of the method: as §1

[11] = plasma
[12] = plasma; remark: listed apart in the source
[13] = system: L-type calcium channel; test: Lead Profiling Screen; format: binding; conditions: significant interaction
[14] = system: voltage-gated sodium channel; test: Lead Profiling Screen; format: binding; conditions: significant interaction
[15] = target: Dopamine D2S receptor (Homo sapiens, UniProt P14416); test: Lead Profiling Screen; format: binding; conditions: significant interaction
Chain of Dopamine D2S receptor (P14416 1-414 isoform P14416-2): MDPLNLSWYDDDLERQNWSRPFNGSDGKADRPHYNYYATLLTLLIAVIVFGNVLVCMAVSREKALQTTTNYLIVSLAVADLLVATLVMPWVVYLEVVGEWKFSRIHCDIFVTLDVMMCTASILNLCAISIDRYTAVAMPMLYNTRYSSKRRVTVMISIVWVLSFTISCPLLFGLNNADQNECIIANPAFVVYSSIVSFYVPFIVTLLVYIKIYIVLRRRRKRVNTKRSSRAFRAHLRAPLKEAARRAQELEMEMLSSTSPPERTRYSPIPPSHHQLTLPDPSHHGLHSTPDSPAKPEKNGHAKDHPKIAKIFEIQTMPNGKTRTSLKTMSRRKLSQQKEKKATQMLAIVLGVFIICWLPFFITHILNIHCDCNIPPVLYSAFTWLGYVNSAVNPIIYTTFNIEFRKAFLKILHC

[16] = target: Dopamine D4.2 receptor (Homo sapiens, UniProt P21917, DEL265-296); test: Lead Profiling Screen; format: binding; conditions: significant interaction
[17] = target: hERG (Homo sapiens, UniProt Q12809); test: Lead Profiling Screen; format: binding; conditions: among 58 GPCRs, ion channels and transporters
Chain of hERG (Q12809 whole entry): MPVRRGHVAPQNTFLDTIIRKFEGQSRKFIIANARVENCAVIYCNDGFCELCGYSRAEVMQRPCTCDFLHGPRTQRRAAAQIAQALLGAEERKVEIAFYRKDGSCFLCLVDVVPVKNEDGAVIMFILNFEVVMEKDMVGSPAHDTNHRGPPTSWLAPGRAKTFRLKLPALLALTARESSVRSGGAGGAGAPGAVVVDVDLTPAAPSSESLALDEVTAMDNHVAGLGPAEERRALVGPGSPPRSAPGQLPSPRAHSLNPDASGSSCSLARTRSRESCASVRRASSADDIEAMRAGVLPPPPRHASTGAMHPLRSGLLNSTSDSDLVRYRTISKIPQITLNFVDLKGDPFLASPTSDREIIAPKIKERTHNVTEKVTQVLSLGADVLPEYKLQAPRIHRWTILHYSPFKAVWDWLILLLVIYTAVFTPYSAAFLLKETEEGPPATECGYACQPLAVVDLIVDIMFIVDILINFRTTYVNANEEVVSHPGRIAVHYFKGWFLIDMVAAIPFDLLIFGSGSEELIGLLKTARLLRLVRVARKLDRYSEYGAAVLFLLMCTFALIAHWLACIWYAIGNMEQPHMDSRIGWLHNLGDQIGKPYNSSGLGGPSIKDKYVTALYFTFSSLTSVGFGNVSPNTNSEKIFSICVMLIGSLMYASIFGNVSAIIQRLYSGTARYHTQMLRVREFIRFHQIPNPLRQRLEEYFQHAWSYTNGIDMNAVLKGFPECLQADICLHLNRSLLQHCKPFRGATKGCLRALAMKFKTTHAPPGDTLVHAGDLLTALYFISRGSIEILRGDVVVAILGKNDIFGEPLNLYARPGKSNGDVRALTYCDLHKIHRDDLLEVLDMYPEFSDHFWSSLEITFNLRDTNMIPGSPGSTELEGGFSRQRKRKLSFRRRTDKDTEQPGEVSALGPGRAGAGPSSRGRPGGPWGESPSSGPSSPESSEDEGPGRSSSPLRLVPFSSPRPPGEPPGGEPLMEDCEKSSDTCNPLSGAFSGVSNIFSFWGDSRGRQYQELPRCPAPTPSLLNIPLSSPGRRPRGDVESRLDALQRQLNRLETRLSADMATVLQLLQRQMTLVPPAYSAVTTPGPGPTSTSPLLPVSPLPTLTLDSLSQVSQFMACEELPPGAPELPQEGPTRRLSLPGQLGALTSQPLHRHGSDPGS

[18] = CNS distribution study in mice; format: in vivo, mouse; conditions: average of four mice
[19] = Protein binding in plasma; conditions: rat
[20] = Protein binding in plasma; conditions: mouse
[21] = Protein binding in plasma; conditions: human

Compound: Oc1c(CN2CCC(Cc3ccccc3)CC2)cc(Cl)c2cccnc12 [VU714]
IC50 ([1]; read-out: Kir7.1 IC50 (Thallium flux), hKir7.1 (M125R) Tl+ flux, average n = 3): 5600 nM
IC50 ([2]; read-out: Kir7.1 IC50 (Patch clamp), -120 mV): 1500 nM
Shift in IC50, patch clamp electrophysiology compared with Tl+ flux [3]: 3.7 fold
Inhibition of outward and inward Kir7.1-M125R-mediated current ([3]; 10 µM): fully inhibited
Effect of M125R mutation on sensitivity ([3]; compared with WT): does not alter VU714 sensitivity
IC50 ([3]; read-out: Kir7.1-M125R IC50 (whole-cell voltage clamp), -120 mV): 1500 nM and 1600 nM and ~2000 nM
IC50 [4]: 1400 nM and ~2000 nM
Effect of mutation I160M on Kir7.1 inhibition [5]: no effect
Effect of double mutation E149Q and A150S on sensitivity [6]: additive loss of VU714 sensitivity; also recorded: virtually eliminated block of the channel
Effect of mutation E149D on block [6]: no effect on block
Kir1.1 (ROMK) IC50 (Tl+ flux) [7]: weakly inhibited
IC50 ([7]; read-out: Kir1.1 (ROMK) IC50 (Tl+ flux)): 16000 nM
Kir Channel Selectivity (Fold) 1.1 [8]: 3 Fold
Kir Channel Selectivity (Fold) 4.1 [9]: 2 Fold
IC50 ([9]; read-out: Kir4.1 IC50 (Tl+ flux)): 13000 nM
Kir Channel Selectivity (Fold) 6.2 [10]: 5 Fold
IC50 ([10]; read-out: Kir6.2/SUR1 IC50 (Tl+ flux)): 30000 nM
PPB (%Fu) Rat [11]: 1.8%
PPB (%Fu) Human [12]: 0.5%

IC50 [1]: 1300 nM
IC50 ([2]; Kir7.1 IC50 (Patch clamp), -120 mV): 300 nM and 310 nM
Kir Channel Selectivity (Fold) 4.1 [9]: at least 23 Fold
Kir Channel Selectivity (Fold) 4.1 ([9]; listed as 19 (ML418)): >23 Fold
Kir Channel Selectivity (Fold) 6.2 ([10]; listed as 19 (ML418)): 1 Fold
Kir Channel Selectivity (Fold) 6.2 ([10]; listed as ML418): equally potent
Radioligand displacement, L-type calcium channel [13]: > 50%
Radioligand displacement, voltage-gated sodium channel [14]: > 50%
Radioligand displacement, Dopamine D2S receptor [15]: > 50%
Radioligand displacement, Dopamine D4.2 receptor [16]: > 50%
brain concentration [18]: 323.9 ng/g
fraction unbound [19]: 0.088
fraction unbound [20]: 0.114
fraction unbound [21]: 0.01
Compound: CC(C)OC(=O)NC1CCN(Cc2cc(Cl)c3cccnc3c2O)CC1 [Compound 19, iso-Propyl (1-((5-chloro-8-hydroxyquinolin-7-yl)methyl)piperidin-4-yl)carbamate]
Kir Channel Selectivity (Fold) 1.1 [8]: at least 23 Fold
Kir Channel Selectivity (Fold) 1.1 ([8]; listed as 19 (ML418)): >23 Fold
Ancillary pharmacology, hERG [17]: clean ancillary pharmacology
